Assay [1] deals with T1, firefly luciferase (Photinus pyralis, UniProt P08659). In words: Monitoring of firefly luciferase in living cells with D-luciferin-ethylester. As to conditions: 20 μM, 30 min pre-incubation, 70.4 K15 and 55.1c K65 cells. The format is cell-based. A digest of the protocol:
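Living 70.4 K15 and 55.1c K65 cells stably expressing firefly luciferase were pre-incubated for 30 min in medium with 20 μM test compound (37°C, 5% CO2) and then washed with PBS. After 5 min, signal was read on a plate reader over 4 min or on a CCD camera over 8 min; n=4.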

The target in assay [2] is T1, firefly luciferase. Description: Inhibition of pure commercially available firefly luciferase. The class given is biochemical. To be noted: 10 μM, different enzyme concentrations. A digest of the protocol: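 Purified commercial firefly luciferase was prepared as a stock of 1 mg/ml in luciferase assay buffer lacking ATP and D-luciferin, supplemented with 0.1% BSA. Several enzyme concentrations were assayed with 10 μM test compound. Values are means of two experiments.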

In assay [3] the target is T1, firefly luciferase. In words: Firefly luciferase activity assay in cell lysates, compound added to lysate. The class given is biochemical. To be noted: for IC50: IC50 for firefly luciferase inhibition.
In a further assay the target is Renilla luciferase (Renilla reniformis, UniProt P27652). In words: Renilla luciferase activity assay in cell lysates. As to conditions: 20 μM added to lysates of Hepa1c1c7, 70.4 and 55.1c cells. The class given is biochemical. In a few lines: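 Hepa1c1c7, 70.4 and 55.1c cells were transfected with CMV-driven Renilla luciferase plasmid. After 24 h, cells were lysed in passive lysis buffer. 20 μM test compound (1% v/v of 2 mM DMSO stock) was added to the lysate 5 min before reading. Luminescence was read for 10 s; n=3 and 4.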

The next assay relates to Gaussia luciferase. In words: Gaussia luciferase activity assay in cell culture supernatant. The format is biochemical. To be noted: 20 μM, Hepa1c1c7, 70.4 and 55.1c cells. In a few lines: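 Hepa1c1c7, 70.4 and 55.1c cells were transfected by Lipofectamine 2000 with an AP-1-responsive Gaussia luciferase vector. After 24 h, culture supernatant was taken. 20 μM test compound (1% v/v of 2 mM DMSO solution) was added 5 min before reading. Luminescence was read for 10 s; n=3 and 4.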

Assay [4] concerns the target T1, firefly luciferase. In words: Firefly luciferase reporter. The class given is cell-based. As to conditions: 20 μM; for Firefly luciferase inhibition in cells: stably transfected cell lines. In a few lines:
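Stably STF-transfected 70.4- and 55.1c-derived mouse hepatoma clones, with G418 removed at plating, were exposed in culture to 20 μM test compound (0.1% DMSO) for 1 h or 24 h. Cells were lysed in passive lysis buffer. Signal was normalised to Alamar Blue vitality and expressed as % untreated; n=3 and 4.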

Assay [5] deals with β-catenin target genes Axin2 and Gpr49. In words: Real-time RT-PCR of β-catenin target genes. As to conditions: 20 μM, 24 h. The format is cell-based, mouse.
A further assay addresses T2, Ultra-Glo luciferase (Photuris pensylvanica, UniProt Q27757).
T2 sequence (Q27757 1-545): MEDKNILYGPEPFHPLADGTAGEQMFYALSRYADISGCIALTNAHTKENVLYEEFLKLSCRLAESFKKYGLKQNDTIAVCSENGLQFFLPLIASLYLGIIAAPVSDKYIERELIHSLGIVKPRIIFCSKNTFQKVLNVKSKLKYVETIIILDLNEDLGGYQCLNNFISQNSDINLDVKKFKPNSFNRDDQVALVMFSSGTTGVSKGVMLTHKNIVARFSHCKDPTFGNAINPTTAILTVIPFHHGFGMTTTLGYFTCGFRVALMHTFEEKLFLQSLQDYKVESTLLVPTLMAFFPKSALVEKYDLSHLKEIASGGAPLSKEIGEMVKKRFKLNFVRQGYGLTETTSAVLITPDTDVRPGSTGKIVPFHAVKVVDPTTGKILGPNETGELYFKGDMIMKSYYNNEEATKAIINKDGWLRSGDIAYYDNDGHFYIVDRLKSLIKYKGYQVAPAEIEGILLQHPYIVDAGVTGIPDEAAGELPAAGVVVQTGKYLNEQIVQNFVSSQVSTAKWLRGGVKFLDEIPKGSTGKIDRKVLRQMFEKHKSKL
As to conditions: ref Promega Corporation web page; cited from earlier work.

Assay [6] relates to firefly luciferase. As to conditions: cited from earlier work.

A value given as a limit tells only on which side of the number the result lay.

By IC50 is commonly meant the concentration that inhibits the measured activity by half. Read a low IC50 as greater potency.

T1 sequence (P08659 whole entry): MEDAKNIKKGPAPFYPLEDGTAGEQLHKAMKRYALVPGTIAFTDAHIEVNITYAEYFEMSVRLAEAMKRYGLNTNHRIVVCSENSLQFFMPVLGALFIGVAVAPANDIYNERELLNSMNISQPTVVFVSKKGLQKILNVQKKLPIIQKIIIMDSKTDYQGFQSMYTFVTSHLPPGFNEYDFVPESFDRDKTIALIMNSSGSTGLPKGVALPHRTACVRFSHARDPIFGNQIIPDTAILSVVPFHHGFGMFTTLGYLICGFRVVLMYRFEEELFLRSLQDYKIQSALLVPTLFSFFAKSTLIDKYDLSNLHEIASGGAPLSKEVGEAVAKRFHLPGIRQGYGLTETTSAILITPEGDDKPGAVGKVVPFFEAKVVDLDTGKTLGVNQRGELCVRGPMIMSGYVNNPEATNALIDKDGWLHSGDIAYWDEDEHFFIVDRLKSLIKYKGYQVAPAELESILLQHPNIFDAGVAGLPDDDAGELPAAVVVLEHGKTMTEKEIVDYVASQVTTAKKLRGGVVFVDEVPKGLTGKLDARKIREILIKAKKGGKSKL
Renilla luciferase, sequence (P27652 whole entry): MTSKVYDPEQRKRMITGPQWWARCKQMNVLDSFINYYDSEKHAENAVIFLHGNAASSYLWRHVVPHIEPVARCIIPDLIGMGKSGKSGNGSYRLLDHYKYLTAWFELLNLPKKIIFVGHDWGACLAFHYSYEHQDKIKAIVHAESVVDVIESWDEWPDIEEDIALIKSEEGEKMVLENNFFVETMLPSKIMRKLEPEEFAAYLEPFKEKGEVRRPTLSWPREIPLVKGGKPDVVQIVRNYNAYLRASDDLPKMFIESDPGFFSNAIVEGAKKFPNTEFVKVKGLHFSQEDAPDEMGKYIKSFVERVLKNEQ

For the molecule `COc1ccc(/C=C/c2ccccc2F)cc1` [NFκBAI4, (E)-2-fluoro-4′-methoxystilbene], the “Firefly luciferase activity in living cells” value on firefly luciferase [1] is “effectively inhibits”. The “Inhibition of pure firefly luciferase” value on firefly luciferase [2] is “also inhibited”. In addition, the “Decay of the luminescence signal” value at firefly luciferase [3] (1 μM, coenzyme A-free buffer, 9 min, compared with untreated lysate) is recorded as “somewhat less pronounced”. Moreover, the “Quenching of remnant firefly signal by Renilla buffer” value at firefly luciferase [3] (20 μM added to Renilla buffer) is “further improved”. The “Inhibition of firefly luciferase signals” value on firefly luciferase [3] (20 μM added to lysates of untreated transiently transfected Hepa1c1c7, 70.4 and 55.1c cells) is reported as “strongly inhibited”. Further, the IC50 against firefly luciferase [3] (lysate of 55.1cSTF K53 cells) was 950 nM; against firefly luciferase [3] (lysate of 55.1cSTF K65 cells), 1420 nM; against firefly luciferase [3] (lysate of 70.4STF K15 cells), 850 nM; on firefly luciferase [3] (lysate of 70.4STF K31 cells), 880 nM; on firefly luciferase [3] (reaction buffer without coenzyme A, results not shown) it was about 1000 nM. On firefly luciferase [3] (varied ATP and D-luciferin, mixed hyperbolic fit), the “Mechanism of inhibition with respect to ATP and D-luciferin” value was “non-competitive”. In addition, the “Effect on Renilla luciferase” value at Renilla luciferase is given as “not affected”. For the same molecule, the “Effect on Gaussia luciferase” value in the assay on Gaussia luciferase is reported as “not affected”. The “Duration of firefly luciferase inhibition in living cells” value at firefly luciferase [4] was over 24 h. Further, the “Firefly luciferase inhibition in cells” value on firefly luciferase [4] (1 h incubation) was “strongly inhibited”; at firefly luciferase [4] (24 h incubation) it was “still pronounced”; on firefly luciferase [4] (48 h incubation), “still visible in 70.4-derived, but not in 55.1c-derived, cell lines”. In addition, at firefly luciferase [4] (24 h, transiently transfected Hepa1c1c7, 70.4 and 55.1c cells), the “Luminescence of STF firefly luciferase reporter” value is listed as “strong decrease of luminescence”. In addition, the “mRNA levels of Axin2 and Gpr49” value in assay [5] is recorded as “not accompanied by a decrease in mRNA levels”.
With `Oc1ccc(/C=C/c2cc(O)cc(O)c2)cc1` [Resveratrol, 3,5,4′-trihydroxy-trans-stilbene], the “Resistance of Ultra-Glo luciferase against inhibition” value on Ultra-Glo luciferase is listed as “more resistant”. Further, in the assay on firefly luciferase [6], the “Mechanism of inhibition with respect to ATP and D-luciferin” value is “non-competitive”. Besides, the results for the “Firefly luciferase inhibition in cells” value at firefly luciferase [4] (1 h incubation) and at firefly luciferase [4] (24 h incubation) were “weaker” and “disappeared in all cell lines”, respectively.
Regarding `Cc1cccc(/C=C/c2ccccc2)n1` [SIB-1893], in the assay with firefly luciferase [6] (compared with NFκBAI4), the “Efficacy of firefly luciferase inhibition” value is on record as “somewhat lower efficacy”.

The values are drawn from paper PMC3475454 (Bioscience Reports, 2012).
